Source: PubChem (several laboratories)
NR2E3 ag-1: human photoreceptor-specific nuclear receptor agonism; 0.35% of 360,000 active; Q9Y5X4; CHO-S Gal4-NCOR/VP16-NR2E3 two-hybrid, luciferase; AID 602229; inhibition of corepressor binding, % at 3.98 µM;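 active = inhibition above the mean of all tested compounds plus 3 SD, cut at about 70% in these data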;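 also: 0% = DMSO with NR2E3 transfected cells and 100% = cells lacking NR2E3 construct; higher means lower luciferase signal from less NR2E3 corepressor binding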
HCV core dimer: HCV core protein dimerization inhibition; TR-FRET GST/Flag-core106 dimerization, 1536-well; inhibition, % at 5 µM; 0.33% of 300,000 active; AID 1899;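 active = inhibition above the mean of all tested compounds plus 3 SD, set per screening campaign, cut at about 45% in these data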
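Test system: GST/Flag-tagged HCV core106 proteins; Medium: KF-containing HEPES buffer, pH 7.45, DTT, CHAPS, BSA; Times: compound-protein-antibody incubation 4 h at 22.5 °C; Detection: TR-FRET 671 and 617 nm emission; Benchmarks: wells lacking GST-core106 and wells with excess unlabelled core106.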
DAGLB inhibitor: diacylglycerol lipase beta (human) inhibition; Q8NCG7; 0.059% of 340,000 active; inhibition, % at 5.17 µM; AID 504411; HEK293T DAGLB membrane lysate, EnzChek fluorogenic substrate; in the data active = inhibition above about 34%;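 also: 0% = enzyme with vehicle and 100% = wells lacking enzyme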
Target sequence (Q8NCG7 whole entry, looked up): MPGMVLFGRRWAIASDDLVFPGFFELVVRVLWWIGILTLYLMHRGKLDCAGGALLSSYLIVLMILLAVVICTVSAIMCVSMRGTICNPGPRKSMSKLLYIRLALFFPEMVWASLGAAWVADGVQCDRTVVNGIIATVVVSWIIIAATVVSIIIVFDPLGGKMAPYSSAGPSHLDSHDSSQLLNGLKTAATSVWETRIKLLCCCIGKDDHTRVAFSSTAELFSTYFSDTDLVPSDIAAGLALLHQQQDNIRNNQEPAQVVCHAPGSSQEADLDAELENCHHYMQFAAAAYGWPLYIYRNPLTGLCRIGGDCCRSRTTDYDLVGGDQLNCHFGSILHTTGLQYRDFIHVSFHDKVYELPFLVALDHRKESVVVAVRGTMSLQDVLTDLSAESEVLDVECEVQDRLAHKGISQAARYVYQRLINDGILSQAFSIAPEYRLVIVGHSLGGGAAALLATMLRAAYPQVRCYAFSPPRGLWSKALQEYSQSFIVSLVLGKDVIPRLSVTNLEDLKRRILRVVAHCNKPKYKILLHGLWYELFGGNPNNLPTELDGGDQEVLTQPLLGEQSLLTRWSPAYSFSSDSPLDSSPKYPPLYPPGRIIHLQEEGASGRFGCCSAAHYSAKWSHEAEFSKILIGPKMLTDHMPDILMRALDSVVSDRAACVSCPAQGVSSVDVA
MT1-MMP act inh: blocks activation of human MT1-MMP. P50281. HT1080 RFP-PRO-GFP cells, GFP/RFP ratio fluorescence, overnight; percent of plate control window, DMSO zero. GFP/RFP ratio change, % at 20 µM. 0.061% of 360,000 active;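 active = GFP/RFP ratio change of at least 30% with cell ATP level not reduced by more than half and red fluorescence within 50% of control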
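Compound: 20 µM single dose, 1% DMSO / System: HT1080 RFP-PRO-GFP cells / Controls: DMSO and RFP-L50D-GFP cell wells / Read-out basis: GFP/RFP fluorescence ratio / Schedule: overnight compound exposure at 37 °C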
NR2E3 ag-2: activates human photoreceptor nuclear receptor NR2E3. Q9Y5X4. GST-NR2E3/biotin-RetCOR TR-FRET, 1536-well. inhibition of corepressor binding, % at 4.78 µM. 0.12% of 320,000 active. AID 2300;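 active = percent inhibition above the cutoff of mean plus 3 SD of all tested compounds, set per screening campaign, cut at about 20% in these data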;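 also: 0% = DMSO wells and 100% = biotin wells as full block of FRET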
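Material – GST-tagged NR2E3 plus biotinylated RetCOR corepressor · Quantity – NR2E3 fusion 1.35 nM · Times – 5 h incubation at 4 °C · Medium – pH 7.5 Tris-based buffer · Technique – TR-FRET, Eu(K)-anti-GST donor, streptavidin-D2 acceptor, ex 340, em 617/671 nm · Benchmarks – high control biotin, low control 0.6% DMSO · Format – 1536-well plates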
Vif imaging: blocks HIV Vif function. HEK293T cells, Vif self-association by quenched fluorescence, imaging, 24 h. AID 602346. inhibition, % at 7.49 µM. 0.35% of 340,000 active; in the data active = inhibition above about 50%, passing the limit was not always enough; inconclusive = no clear call, values can overlap the other calls; inactive = below about 31%
Active calls of the source: *; ? = inconclusive; . = not tested or not shown; + = active, no number. Hits are enriched below; roughly 1.1% of the tested compounds scored in any of these assays.

SMILES	NR2E3 ag-1	HCV core dimer	DAGLB inhibitor	MT1-MMP act inh	NR2E3 ag-2	Vif imaging
CSCCC(C(=O)Nc1c(C)cccc1C)N1CCN(C/C=C/c2ccccc2)CC1 (stereo unspecified)	17.8	.	.	3.3	.	0.1
COc1ccc(N=C2NC(=O)S/C2=C\c2ccc(N(C)C)cc2)cc1	-111.9	31.4	5.4	-119.1	1.4	103.7*
O=C(Nc1ccc(NC(=S)NC(=O)c2ccco2)cc1)c1ccc(Br)cc1	6.8	.	0.4	1.5	.	53.3*
O=C(NCCCN1CCCC1=O)C(=O)NCC1OCCN1S(=O)(=O)c1ccc(Cl)cc1 (stereo unspecified)	-3.2	0.8	-2.4	0.0	6.2	14.1
COC(=O)c1ccccc1COc1cccn2c(N(C)C(=O)CCC3CCCC3)c(C)nc12	4.6	.	.	-17.9	.	-8.8
O=C(CSc1nnc(-c2ccncc2)s1)Nc1ccc(Cl)c(C(=O)O)c1	-22.5	-1.1	0.2	3.3	6.0	54.1*
CN1C(=O)C(=O)/C(=C(/O)c2ccccc2)C1c1ccc([N+](=O)[O-])cc1 (stereo unspecified)	7.4	4.4	0.4	1.4	-1.6	1.7
CCOc1ccc(C=NNc2ccc(S(=O)(=O)Nc3ccccc3C(=O)O)cc2[N+](=O)[O-])cc1OC	13.9	.	13.7	10.5	.	5.1
Oc1c(CN2CCN(c3ccccn3)CC2)cc(Cl)c2cccnc12	78.7*	-5.5	2.5	-8.4	-0.1	-3.1
Nc1nnn(CC(=O)N/N=C/c2cccc(Cl)c2)n1	14.6	-2.0	-1.9	4.2	1.1	60.5*
Cc1ccc(C(=O)C(NC(=O)c2ccco2)Nc2sc3c(c2C(N)=O)CCCC3)cc1 (stereo unspecified)	.	65.5*	.	.	-0.6	.
N#Cc1c(NC(=O)CSc2nnc(-c3ccco3)n2-c2ccccc2)sc2c1CCC2	-35.7	64.1*	2.5	-3.7	1.6	-7.1
O=S(=O)(Nc1ncccn1)c1ccc(NC(=S)Nc2ccc(Cl)cc2)cc1	2.3	-1.1	1.9	2.7	-5.5	0.1
COc1ccc(C(=O)Nc2cccc(/C=C(\CCC(=O)O)c3nc4ccccc4s3)c2)cc1	-13.4	64.1*	5.7	9.6	-0.5	-2.8
O=C(N/N=C/c1ccc([N+](=O)[O-])o1)c1cc(-c2ccc(-c3ccccc3)cc2)nc2ccccc12	-148.7	67.0*	6.5	16.2	-0.8	5.7
Cc1ccccc1Nc1nc(N)nc(CCl)n1	-17.3	-0.4	-3.0	-1.4	6.1	104.1*
NC(=O)CC(NC(=O)c1ccccc1)c1ccc(N2CCCCCCC2)c([N+](=O)[O-])c1 (stereo unspecified)	22.2	-12.9	12.7	8.8	1.7	-4.0
CC(C)NC1=C(Cl)C(=O)c2ccccc2C1=O	-15.5	-12.1	11.4	2.3	-0.9	63.0*
CSCCC(NS(=O)(=O)c1ccccc1F)C(=O)Nc1ccncc1 (stereo unspecified)	-0.6	.	-2.0	1.3	4.3	14.6
C/C=C/c1ccc(OCCNCc2ccccc2)c(OC)c1	10.6	-1.4	-2.3	1.4	-4.9	70.0*
O=C(Cn1c2ccccc2c(=O)c2ccccc21)N/N=C/c1cc([N+](=O)[O-])ccc1N1CCCCCC1	1.6	65.2*	3.2	6.7	2.0	5.1
COc1cccc(C(=O)NNc2nc(C)cc(C)n2)c1	-13.9	-15.3	-1.2	2.7	2.3	-3.8
O=C(Cc1cccc(NC(=O)C2CCN(C(=O)CCc3ccccc3)CC2)c1)Nc1cccc(C(=O)N2CCCCC2)c1	10.3	.	-0.1	2.1	.	-5.1
O=C(Nc1cnccn1)Nc1ccccc1Cl	1.2	7.4	0.9	-1.0	4.1	51.4*
Cc1ccc2c(COC(=O)c3ccccc3OC(F)F)cc(=O)oc2c1	-39.4	14.7	-1.8	1.6	2.8	52.4*
SMILES	NR2E3 ag-1	HCV core dimer	DAGLB inhibitor	MT1-MMP act inh	NR2E3 ag-2	Vif imaging
CN(CC(=O)Nc1cccc(F)c1)C(=O)CN1C(=O)C2CC=CCC2C1=O (stereo unspecified)	6.8	0.2	2.4	-1.1	-4.0	-21.5
CC(/C=C1\SC(=S)N(NC(=O)c2ccc(C)cc2)C1=O)=C\c1ccccc1	-17.8	66.5*	-8.7	2.4	3.4	9.0
CCCCNC(=O)c1nc(C2CCN(S(=O)(=O)c3ccc(C(F)(F)F)cc3)CC2)oc1-c1ccccc1	.	.	.	-0.5	.	.
COc1ccc(CC(=O)Nc2ccc(-c3noc(-c4cc(OC)c(OC)c(OC)c4)n3)cc2)cc1	-15.4	0.7	-3.7	1.3	1.7	+
CCN1CCN(CCCNC(=O)c2ccc(NC(=O)C3=C(C)OCCS3)cc2)CC1	-24.8	9.9	-2.0	-2.8	3.2	1.1
COc1ccccc1NC(=S)NC1CCC(CC2CCC(NC(=S)Nc3ccccc3OC)CC2)CC1 (stereo unspecified)	7.7	47.6*	2.2	1.0	1.7	-2.4
Cc1ccccc1-n1c(-c2ccncc2)n[nH]c1=S	-0.8	-6.0	1.5	-3.3	0.3	6.1
CCOC(=O)c1sc2nc3c(SCCC#N)cc(C(=O)c4cc(F)ccc4O)cn3c(=O)c2c1C	-17.5	50.2*	-2.2	3.6	-2.5	-2.1
CC1(C)Cc2c(C#N)c(N3CCN(C(=O)c4ccccc4Cl)CC3)nc(-c3ccco3)c2CS1	-4.1	81.3*	0.6	-16.5	1.8	-5.7
CC/C(=N/NC(=O)c1ccc2c(c1)OCO2)c1ccccc1O	-66.5	-3.4	6.5	0.6	-3.4	?
O=C(NCc1ccccc1)c1ccc2nc(-c3ccco3)c(-c3ccco3)nc2c1	-16.1	72.7*	15.3	-3.9	6.2	.
CCOc1cc2[nH]c(=O)n(CCCCC(=O)NC3CCCCCC3)c(=O)c2cc1OCC	-12.6	7.4	0.4	-0.2	0.4	3.6
COc1ccc(C(CNC(=O)COc2cccc(C)c2)N2CCCC2)cc1 (stereo unspecified)	2.1	.	-0.3	-2.1	5.0	14.7
CSCC[C@@H](CO)NC(=O)[C@H]1O[C@@H](n2ccc(N)nc2=O)[C@H](O)[C@@H]1O	-8.6	.	.	-1.3	.	.
CC1(C(=O)NS(=O)(=O)c2cccc(OC(F)F)c2)CCN1C(=O)c1ccco1 (stereo unspecified)	4.5	.	.	0.2	.	58.5*
N#CC1=C(N)OC2=C(CC/C2=C\c2ccc(F)cc2)C1c1ccc(F)cc1 (stereo unspecified)	.	52.1*	.	.	-1.4	.
O=C(NCc1ccco1)c1nn2c(C(F)(F)F)cc(-c3cccs3)nc2c1Br	14.4	53.8*	2.4	-1.2	-0.7	2.7
CCn1c(=NC(=O)C2COc3ccccc3O2)sc2c(OC)ccc(OC)c21 (stereo unspecified)	-35.0	22.0	-7.2	1.8	-1.1	70.8*
CCOc1ccc(CC(=O)Nc2sc(Cc3ccccc3)c(C)c2C(N)=O)cc1OCC	-10.8	12.8	0.6	-14.3	-3.3	57.8*
OCCOCCN1CCN(C2=Nc3ccccc3Sc3ccccc32)CC1	4.5	-3.2	3.2	0.0	5.9	?
